Assay results collected from several papers.
Each line is one published result; the experiments were not run side by side. ≈ marks a conversion by molar mass, not a printed value.
CYP3A7: Cytochrome P450 3A7 (CYP3A7, Homo sapiens, UniProt P24462)

Compound | tested on | assay | system | setting | quantity | value
O=c1[nH]cnc2c1ncn2[C@H]1CC[C@@H](CO)O1 | MT4 | cell growth or viability, MTT | – | 5 days | CC50 | > 50 µg/mL
N#Cc1cnn2c(Nc3cn(CCN4CCCC4)cn3)cc(Nc3cccc(-n4cnnc4)c3)nc12 | – | metabolic stability | male CD-1 mouse, liver microsomes | 5 µM, 30 min, pH 7.4 | compound remaining | 67%
O=[N+]([O-])c1cccc(/C=N/c2c(-c3ccccc3)nc3ccc(Cl)cn23)c1 | MT4 | cell growth or viability, MTT | – | 5 days | CC50 | 82.1 µg/mL (≈ 218 µM)
COc1ccc2c(O[C@@H]3C[C@H]4C(=O)N[C@]5(C(=O)NS(=O)(=O)C6CC6)C[C@H]5/C=C\CCCCN(C)C(=O)[C@@H]4C3)cc(-c3nc(C(C)C)cs3)nc2c1C | CYP3A7 | enzyme activity, inhibitor, fluorescence | – | 20 µM, 10 min, pH 7.4 | inhibition | ≥ 50%
Cc1ccc(Cn2cc(C(=O)NN)c(=O)c3cc(Oc4ccccc4)ccc32)cc1 | – | metabolic stability | male CD-1 mouse, liver microsomes | 1 µM, 30 min | compound remaining | 96%
COc1c(-c2ccc3cc(NS(C)(=O)=O)ccc3c2)cc(-n2ccc(=O)[nH]c2=O)cc1C(C)(C)C | CYP3A7 | enzyme activity, inhibitor, fluorescence | – | 20 µM, 10 min, pH 7.4 | inhibition | ≥ 50%
N#Cc1cnn2c(NC3CC(F)(F)C3)cc(Nc3cccc(-n4cnnc4)c3)nc12 | – | metabolic stability | male CD-1 mouse, liver microsomes | 5 µM, 30 min, pH 7.4 | compound remaining | 75%
COC(=O)N[C@H](C(=O)N1CC2(CC2)C[C@H]1c1ncc(-c2ccc3c(c2)C(F)(F)c2cc(-c4ccc5nc([C@@H]6[C@H]7CC[C@H](C7)N6C(=O)[C@@H](NC(=O)OC)C(C)C)[nH]c5c4)ccc2-3)[nH]1)C(C)C | CYP3A7 | enzyme activity, inhibitor, fluorescence | – | 20 µM, 10 min, pH 7.4 | inhibition | ≥ 50%
N#Cc1cnn2c(Nc3cn(CCN4CCOCC4)cn3)cc(Nc3cccc(-n4cnnc4)c3)nc12 | – | metabolic stability | male CD-1 mouse, liver microsomes | 5 µM, 30 min, pH 7.4 | compound remaining | 81%
Oc1ccccc1/C=N/c1c(-c2ccccc2)nc2ccc(Cl)cn12 | MT4 | cell growth or viability, MTT | – | 5 days | CC50 | 17.9 µg/mL (≈ 51.5 µM)
CCN(CCN)c1ccc(Nc2cc(NC3CC3)n3ncc(C#N)c3n2)cc1-n1cnnc1 | – | metabolic stability | male CD-1 mouse, liver microsomes | 5 µM, 30 min, pH 7.4 | compound remaining | 92%
N#C[C@@]12C[C@@H]1[C@@H](n1cnc3c(N[C@@H](C4CCC4)C4CC4)nc(I)nc31)[C@H](O)[C@@H]2O | – | metabolic stability | rat, liver microsomes | 1 h | compound remaining | 72.9%
